Test results as given in ChEMBL document CHEMBL4043179, “Triple reuptake inhibitors: Design, synthesis and structure-activity relationship of benzylpiperidine-tetrazoles” (Bioorg Med Chem, 2017).

Tests used:
Format in all cases: cell-based
[1] = target: T1, Sodium-dependent serotonin transporter (Homo sapiens, UniProt P31645); assay: Inhibition of re-uptake of [3H]-5-HT at human SERT at 10 uM expressed in HEK293 cells by liquid scintillation counting
Target sequence in this assay (P31645 whole entry, looked up): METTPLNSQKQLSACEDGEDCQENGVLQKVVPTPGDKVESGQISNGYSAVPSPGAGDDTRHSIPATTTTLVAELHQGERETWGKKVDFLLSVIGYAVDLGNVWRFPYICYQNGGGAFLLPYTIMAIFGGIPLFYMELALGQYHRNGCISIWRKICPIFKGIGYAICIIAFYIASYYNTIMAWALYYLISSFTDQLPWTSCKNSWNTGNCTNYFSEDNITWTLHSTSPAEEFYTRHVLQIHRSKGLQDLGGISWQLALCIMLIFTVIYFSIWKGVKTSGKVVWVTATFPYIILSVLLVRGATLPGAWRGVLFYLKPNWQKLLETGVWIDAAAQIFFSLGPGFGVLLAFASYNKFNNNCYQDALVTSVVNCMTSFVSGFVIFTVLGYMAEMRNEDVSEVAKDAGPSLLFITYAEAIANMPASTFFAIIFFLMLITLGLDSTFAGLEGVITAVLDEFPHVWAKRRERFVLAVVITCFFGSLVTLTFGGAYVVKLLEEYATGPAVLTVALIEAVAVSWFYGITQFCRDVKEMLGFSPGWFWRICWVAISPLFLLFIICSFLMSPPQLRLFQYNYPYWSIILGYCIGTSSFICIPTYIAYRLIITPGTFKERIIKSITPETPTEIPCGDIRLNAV

[2] = target: T2, Sodium-dependent noradrenaline transporter (Homo sapiens, UniProt P23975); assay: Inhibition of re-uptake of [3H]-NE at human NET at 10 uM expressed in HEK293 cells by liquid scintillation counting
T2 sequence (P23975 whole entry): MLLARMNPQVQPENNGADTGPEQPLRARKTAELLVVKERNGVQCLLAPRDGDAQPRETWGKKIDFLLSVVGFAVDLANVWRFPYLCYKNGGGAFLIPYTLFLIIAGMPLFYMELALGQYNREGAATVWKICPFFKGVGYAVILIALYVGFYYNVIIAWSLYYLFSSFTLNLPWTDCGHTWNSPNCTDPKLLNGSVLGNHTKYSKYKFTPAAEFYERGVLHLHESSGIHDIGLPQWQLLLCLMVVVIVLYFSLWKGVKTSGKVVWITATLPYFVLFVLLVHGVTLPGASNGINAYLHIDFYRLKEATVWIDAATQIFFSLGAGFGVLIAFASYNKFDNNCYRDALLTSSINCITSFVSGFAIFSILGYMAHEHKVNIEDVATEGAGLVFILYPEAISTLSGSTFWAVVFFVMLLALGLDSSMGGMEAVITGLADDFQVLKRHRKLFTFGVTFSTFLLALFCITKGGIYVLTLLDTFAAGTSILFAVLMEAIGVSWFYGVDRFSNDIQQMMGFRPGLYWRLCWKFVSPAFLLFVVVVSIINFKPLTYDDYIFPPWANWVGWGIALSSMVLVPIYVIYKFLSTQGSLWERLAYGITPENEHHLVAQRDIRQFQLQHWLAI

[3] = target: T2, Sodium-dependent noradrenaline transporter; assay: Inhibition of re-uptake of [3H]-NE at human NET expressed in HEK293 cells by liquid scintillation counting
Method in brief: (§1)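 HEK-293 cells were grown in medium with fetal bovine serum and transfected with human DAT or NET. Uptake of radiolabelled [3H]-DA or [3H]-NE, each at 20 nM in the assay, was measured by liquid scintillation counting. The method follows a literature procedure with slight modification, and reference reuptake inhibitors were run alongside.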

[4] = target: T1, Sodium-dependent serotonin transporter; assay: Inhibition of re-uptake of [3H]-5-HT at human SERT expressed in HEK293 cells by liquid scintillation counting
Target sequence in this assay (P31645 whole entry): as the sequence (P31645 whole entry, looked up) above

[5] = target: T3, Sodium-dependent dopamine transporter (Homo sapiens, UniProt Q01959); assay: Inhibition of re-uptake of [3H]-DA at human DAT at 10 uM expressed in HEK293 cells by liquid scintillation counting
T3 sequence (Q01959 whole entry): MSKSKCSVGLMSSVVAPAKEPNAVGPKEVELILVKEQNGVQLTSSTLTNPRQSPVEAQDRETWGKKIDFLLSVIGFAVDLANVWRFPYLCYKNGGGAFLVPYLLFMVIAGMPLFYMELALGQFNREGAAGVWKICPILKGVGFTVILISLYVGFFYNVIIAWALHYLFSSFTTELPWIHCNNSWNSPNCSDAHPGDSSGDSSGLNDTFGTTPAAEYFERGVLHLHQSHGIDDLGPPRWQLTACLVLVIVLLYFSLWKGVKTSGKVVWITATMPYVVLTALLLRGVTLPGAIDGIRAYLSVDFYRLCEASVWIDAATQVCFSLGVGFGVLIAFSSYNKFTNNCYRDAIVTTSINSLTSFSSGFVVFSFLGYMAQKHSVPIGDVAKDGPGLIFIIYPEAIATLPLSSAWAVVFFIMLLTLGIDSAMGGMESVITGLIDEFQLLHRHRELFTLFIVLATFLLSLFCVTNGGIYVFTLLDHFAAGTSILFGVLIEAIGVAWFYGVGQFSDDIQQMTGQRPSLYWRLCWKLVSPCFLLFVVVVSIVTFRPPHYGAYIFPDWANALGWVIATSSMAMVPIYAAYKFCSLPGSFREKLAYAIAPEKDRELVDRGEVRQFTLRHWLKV

[6] = target: T3, Sodium-dependent dopamine transporter; assay: Inhibition of re-uptake of [3H]-DA at human DAT expressed in HEK293 cells by liquid scintillation counting; method in brief: as §1

| SMILES | inhibition [1] | inhibition [2] | IC50 [3] | IC50 [4] | inhibition [5] | IC50 [6] |
| --- | --- | --- | --- | --- | --- | --- |
| Brc1cccc(-c2nnnn2CCCN2CCC(Cc3ccccc3)CC2)c1 | > 55% | > 55% | 4.34 µM | > 10 µM | > 55% | > 10 µM |
| O=[N+]([O-])c1ccc(-c2nnnn2CCCN2CCC(Cc3ccccc3)CC2)cc1 | > 55% | > 55% | 5.02 µM | 5.25 µM | > 55% | > 10 µM |
| Clc1cccc(-c2nnnn2CCCN2CCC(Cc3ccccc3)CC2)c1 | > 55% | > 55% | 3.59 µM | 1.35 µM | > 55% | 5.18 µM |
| c1ccc(CC2CCN(CCn3nnnc3-c3cccc4ccccc34)CC2)cc1 | > 55% | > 55% | > 10 µM | > 10 µM | > 55% | > 10 µM |
| COc1ccc(-c2nnnn2CCCN2CCC(Cc3ccccc3)CC2)cc1 | > 55% | > 55% | 5.52 µM | 4.05 µM | > 55% | > 10 µM |
| Clc1ccccc1-c1nnnn1CCCN1CCC(Cc2ccccc2)CC1 | > 55% | > 55% | 3.96 µM | 1.32 µM | > 55% | 6.55 µM |
| Brc1ccccc1-c1nnnn1CCCN1CCC(Cc2ccccc2)CC1 | > 55% | > 55% | 3.46 µM | 5.13 µM | > 55% | > 10 µM |
| FC(F)(F)c1cccc(-c2nnnn2CCCN2CCC(Cc3ccccc3)CC2)c1 | > 55% | > 55% | 5.1 µM | 8.81 µM | > 55% | 3.74 µM |

Continued by falling IC50 [3], values first:

| inhibition [1] | inhibition [2] | IC50 [3] | IC50 [4] | inhibition [5] | IC50 [6] | SMILES |
| --- | --- | --- | --- | --- | --- | --- |
| > 55% | > 55% | 3.45 µM | 3.96 µM | > 55% | > 10 µM | Clc1cccc(-c2nnnn2CCCN2CCC(Cc3ccccc3)CC2)c1Cl |
| > 55% | > 55% | 3.08 µM | 4.05 µM | > 55% | 14.6 µM | CC(=O)c1cccc(-c2nnnn2CCN2CCC(Cc3ccccc3)CC2)c1 |
| > 55% | > 55% | 3.03 µM | 0.88 µM | > 55% | 4.02 µM | c1ccc(CC2CCN(CCCn3nnnc3-c3ccccc3)CC2)cc1 |
| > 55% | > 55% | 3 µM | 0.54 µM | > 55% | 5.04 µM | CC(=O)c1cccc(-c2nnnn2CCCN2CCC(Cc3ccccc3)CC2)c1 |
| > 55% | > 55% | 2.58 µM | 3.13 µM | > 55% | 8.32 µM | Clc1ccc(-c2nnnn2CCCN2CCC(Cc3ccccc3)CC2)cc1 |
| > 55% | > 55% | 2.51 µM | 0.31 µM | > 55% | 6 µM | c1ccc(CC2CCN(CCCn3nnnc3-c3cccc4ccccc34)CC2)cc1 |
| > 55% | > 55% | 2.28 µM | 2 µM | > 55% | 3.29 µM | Fc1ccc(-c2nnnn2CCCN2CCC(Cc3ccccc3)CC2)cc1 |
| > 55% | > 55% | 1.35 µM | 1.24 µM | > 55% | 1.98 µM | O=[N+]([O-])c1ccc(-c2nnnn2CCN2CCC(Cc3ccccc3)CC2)cc1 |
